# Most compounds without a hit are left out; they make up all but 2.9% or so of the library.
# FAS TE block: inhibitors of human fatty acid synthase thioesterase domain. recombinant FAS-TE, OMFH fluorogenic substrate, fluorescence endpoint. AID 602261. 360,000 compounds, 0.67% hits. inhibition, % at 15 µM;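 active means compounds whose normalised, plate-corrected inhibition of enzyme fluorescence in the single-dose primary screen is 50% or more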;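 further: 0% = DMSO with enzyme and 100% = substrate without enzyme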
# ADAM10 inh: inhibitors of human ADAM10; inhibition, % at 7 µM; O14672; recombinant ADAM10, EDANS/DABCYL FRET peptide cleavage, 3 h; 370,000 compounds, 0.62% hits; AID 720582;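 active means inhibition above a per-campaign cutoff equal to the mean of compounds falling between control-based bounds plus 3 SD, cut at about 20% in these data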;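 further: 0% = DMSO wells while the 100% control is not disclosed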
# CaV13 FRET inh: Disruptors of the CACNA1D IQ motif to Ca2+-dependent inactivation inhibitor domain association, primary screening, Förster resonance energy transfer in intact living …. HEK cells, CFP/YFP FRET ICDI-IQ, plate reader, 10 min; percent FRET-ratio fall versus neutral wells. inhibition, % at 12.3 µM. 340,000 compounds, 0.098% hits;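 active means mean replicate inhibition of at least 30% and at least 1% of replicates passing that level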;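 further: 0% = median of the neutral control wells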
# ADAM17 inh: ADAM17 inhibition, QFRET primary screen; P78536; recombinant ADAM17, EDANS/DABCYL FRET peptide cleavage; inhibition, % at 6.95 µM; 370,000 compounds, 0.83% hits;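 active means inhibition above the mean of compounds lying between control limits plus 3 SD, set per campaign, cut at about 8.5% in these data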;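 further: 0% = DMSO-only wells as the low control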
# Arrestin-AP2 inh: inhibitors of human beta-arrestin and AP2 interaction. AID 504490. 340,000 compounds, 0.31% hits. inhibition, % at 10 µM. FITC-arrestin peptide / GST-AP2 beads, flow cytometry; AP2 beta2 appendage carries R879A mutation;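 active means inhibition above a set limit, near 3 SD of compounds lacking own fluorescence, cut at about 54% in these data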;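 further: plate controls were DMSO wells for no effect and 5 µM unlabelled arrestin peptide for full effect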
#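 System: GST-AP2 R879A glutathione beads | Also added: FITC-arrestin peptide, 50 nM | Times: 12 min plus 1 h, RT | Signal: Bead flow cytometry, FITC channel | Buffer or medium: PBS with 0.05% Tween 20 and 0.1% BSA | Read-out basis: Percent drop in bead-associated FITC signal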
# CendR NRP1 mod: modulators of CendR peptide binding to human neuropilin-1 | inhibition, % at 25 µM | 360,000 compounds, 0.85% hits | O14786 | FAM-RPARPAR peptide binding to NRP-1, fluorescence polarization | AID 602438;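 active means inhibition or corrected inhibition above about 18%, plus a signal ratio from 0.5 to 1.5, limit read from the data, passing the limit was not always enough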
# ADAM10 confirm: human ADAM10 inhibition, confirmation | ADAM10 QFRET peptide cleavage, EDANS fluorescence | 2,100 compounds, 1% hits | shares compounds with ADAM10 inh | inhibition, % at 6.95 µM | AID 743208;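 active means inhibition above about 20% chosen separately for each screening run, limit read from the data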;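 further: 0% = DMSO wells and 100% = marimastat wells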
# ADAM17 ctr: ADAM17 inhibition, counter-screen for ADAM10 exosite hits. ADAM17 QFRET peptide cleavage, EDANS fluorescence. 2,100 compounds, 0.5% hits. shares compounds with ADAM10 inh. inhibition, % at 6.95 µM;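 active means mean triplicate inhibition above the solvent-only control wells' mean plus 3 SD, cut at about 12% in these data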;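 further: 0% = DMSO wells and 100% = marimastat wells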
# * marks the source's active call; other numbers are inactive results; . = no result given; ! = not confirmed by another sample.
SMILES,FAS TE block,ADAM10 inh,CaV13 FRET inh,ADAM17 inh,Arrestin-AP2 inh,CendR NRP1 mod,ADAM10 confirm,ADAM17 ctr
O=C(Nc1ccc(Cl)cc1)Nc1ccccc1NS(=O)(=O)c1cccs1,13.4,23.1*,-2.1,8.1,-2.1,-4.5,3.8,0.7
O=C(COC(=O)/C=C/c1ccccc1)NCc1ccco1,-3.6,0.6,-4.8,3.7,.,-7.9,.,.
COc1ccc(N=C2SC(CC(=O)Nc3ccccc3)C(=O)N2Cc2ccccn2)cc1 (centres undefined),6.3,5.2,-4.4,-0.7,-12.3,-15.8,.,.
O=C(/C=C/c1cccc([N+](=O)[O-])c1)Nn1c(-c2ccccc2F)nc2ccccc2c1=O,28.2,24.5*,-12.9,6.5,4.3,-9.9,-2.0,0.2
C[C@@H]1CN([C@H](C)CO)C(=O)c2c(c3ccccc3n2C)-c2ccccc2CO[C@@H]1CN(C)C(=O)CCN(C)C,.,-14.5,-5.6,0.7,.,.,.,.
COC(=O)[C@]12C[C@H](CC(=O)N3CCSCC3)C(=O)N(Cc3ccco3)C1=C[C@H](COCc1ccccc1)O[C@@H]2C,.,7.9,.,2.9,.,.,.,.
Cc1ccc(S(=O)(=O)Nc2ccccc2-c2ccccc2NS(=O)(=O)c2ccc(C)cc2)cc1,25.0,21.4*,-1.8,5.5,12.2,-13.0,0.1,0.2
COc1cc(C(=O)C(=O)N2CCN(c3ccccc3)CC2)cc(OC)c1OC,.,0.6,-6.2,-3.5,.,5.8,.,.
CC(C)n1nccc1N(Cc1ccc(Cl)cc1)S(=O)(=O)c1ccccc1,30.7,28.2*,-5.5,5.8,12.3,11.4,1.9,0.7
O=C(C[C@@H]1CC[C@H](NC(=O)Nc2ccc(F)cc2)[C@@H](CO)O1)NCc1cccc(F)c1,.,-0.4,-4.3,2.1,.,10.8,.,.
CC(=O)Nc1ccc(S(=O)(=O)NCCSCc2ccc(Cl)cc2Cl)cc1,22.1,21.6*,-4.4,8.2,-6.5,-2.2,5.1,1.3
Cc1ccccc1C(=O)NNC(=S)Nc1cccc(C(F)(F)F)c1,-6.0,25.1*,-2.0,8.7*,17.6,-11.2,3.8,1.3
CCOC(=O)[C@]12CCCC=C1N(Cc1cccc3ccccc13)C(=O)[C@H](CC(=O)NCCCN1CCCC1=O)C2,-14.9,-7.2,-2.9,1.1,.,1.9,.,.
CCOC(=O)[C@H]1[C@H]2COc3ccc(Cl)cc3[C@@H]2N2C(=O)c3cc(Br)ccc3NC(=O)[C@@]12C,50.0,23.0*,-5.3,6.0,-2.4,-4.3,5.2,0.8
C[C@@H]1CN([C@H](C)CO)C(=O)c2cc(Br)cnc2O[C@@H]1CN(C)C(=O)Cc1ccccc1,-7.5,-13.6,-8.9,-0.8,.,-8.6,.,.
CO/N=C/NC(=O)NOCc1ncc(C(F)(F)F)cc1Cl,-6.9,1.0,.,4.7,-4.7,-1.8,.,.
CCCCCCc1cc2cc(-c3nnc(-c4ccccc4O)o3)c(=O)oc2cc1O,-0.5,-16.3,3.7,-9.0,21.0,132.5,.,.
COc1ccc(C2C(C(=O)Nc3ccc(C)c(C)c3)CCC(=O)N2c2ccc(OC)cc2)cc1 (centres undefined),.,1.7,.,-0.3,.,.,.,.
CC(=NNC(=S)N1CCCCC1)c1cccc(C)n1,-9.2,-93.0,-5.8,-28.3,16.1,9.0,.,.
COc1ccc(S[C@]2(C(=O)N3CCN(C(C)=O)CC3)CC(=O)N(C(=O)Nc3ccc(C)c(Cl)c3)[C@@H]2c2ccc(OC)cc2)cc1,.,19.8*,.,9.5*,.,.,8.5,4.8
Cc1cccc(NC(=O)c2cc3n(n2)C(C(F)(F)F)CC(c2ccc4c(c2)OCO4)N3)c1 (centres undefined),36.3,21.7*,-1.7,5.2,23.7,-1.4,2.1,-1.3
COc1cc(/C=N/NC(=O)c2ccc(CN3c4cccc5cccc(c45)S3(=O)=O)cc2)cc(OC)c1O,6.5,-129.0,10.5,-46.6,0.7,-9.9,.,.
CCOC(=O)[C@H]1[C@H]2COc3ccc(Cl)cc3[C@@H]2N2C(=O)c3cc(Cl)ccc3NC(=O)[C@@]12C,31.6,16.2,-9.6,7.9,4.0,10.1,.,.
O=S(=O)(c1ccccc1)c1cnc(-c2ccccc2)nc1N1CCCC1,13.0,-4.3,5.1,1.9,13.8,-4.5,.,.
COc1ccc(-c2nc(-c3ccccc3)c(-c3cc([N+](=O)[O-])ccc3C)[nH]2)cc1O,34.8,30.7*,.,8.4,1.7,-1.1,7.6,2.1
SMILES,FAS TE block,ADAM10 inh,CaV13 FRET inh,ADAM17 inh,Arrestin-AP2 inh,CendR NRP1 mod,ADAM10 confirm,ADAM17 ctr
Cc1c(Cl)cccc1NC(=O)CNC(=O)Cc1c[nH]c2ccccc12,-0.9,32.7*,-6.8,0.1,-6.8,-0.2,3.0,0.1
Cc1cccc(N/C=C/c2onc(C)c2[N+](=O)[O-])c1,-32.4,3.1,-4.5,-1.5,7.5,-34.2,.,.
COc1cccc(C(C)(O)c2nc(-c3ccc(C)c(C)c3)cs2)c1 (centres undefined),23.8,20.6*,-4.5,8.0,.,-2.2,7.9,1.9
CC(C)(C)S(=O)N1Cc2cc(C(=O)NCc3ccc4c(c3)OCO4)nc(-c3cccc(-c4cc5ccccc5o4)c3)c2[C@@H]1CCO (some centres undefined),-4.3,-2.2,-6.9,3.0,.,-11.8,.,.
O=S(=O)(c1ccccc1)N1CCCc2nc(-c3ccccc3)ccc21,.,4.9,-4.3,0.4,.,.,.,.
O=C(N/C=N/OCc1ccc(Cl)cc1Cl)NOCc1ncc(C(F)(F)F)cc1Cl,3.8,20.2*,-5.6,11.5*,-5.5,-0.5,10.6,2.9
COC(=O)[C@]1(CC(C)C)N[C@H](c2ccc(-c3cccc(Cl)c3)cc2)[C@@H]2C(=O)N(C)C(=O)[C@@H]21,35.4,22.5*,-9.7,5.7,22.9,-0.7,7.9,1.8
Cc1ccc([C@@H]2CC(=O)[C@@H]3CN(S(=O)(=O)c4ccc(C)cc4)[C@H](c4ccccc4)C[C@@H]3N2S(=O)(=O)c2ccc(C)cc2)cc1,24.4,-0.5,-3.5,0.8,.,1.6,.,.
O=C1NC[C@H](CCCCN2C[C@H](Cc3ccc(O)cc3)N(Cc3ccccc3)C(=O)C2=O)N(CCc2ccc(O)cc2)C1=O,-6.4,4.4,-6.8,-0.6,.,-7.9,.,.
COc1cc(N)c2ncccc2c1OC,-5.2,-10.9,-4.4,-5.2,9.1,-0.1,.,.
C[C@H](CCC(=O)OCc1cn(CC(=O)c2ccc(O)cc2)nn1)C1CC[C@H]2[C@@H]3CC[C@@H]4C[C@H](O)CC[C@]4(C)[C@H]3C[C@H](O)[C@]12C (some centres undefined),14.8,30.1*,-5.0,6.6,26.1,-10.3,7.8,1.3
CC(=O)c1cccc(-c2ccnc3c2CC(C(=O)Nc2ccc(Cl)c(C(F)(F)F)c2)O3)c1 (centres undefined),33.0,26.2*,-4.5,8.1,.,5.3,4.3,2.2

# Source: PubChem BioAssay (several laboratories)
